Assay results from ChEMBL document CHEMBL3297678, “New insights into the biological properties of Crocus sativus L.: chemical modifications, human monoamine oxidases inhibition and molecular modeling studies” (Eur J Med Chem, 2014).

Key:
Homo sapiens = organism: Homo sapiens; assay: Selectivity ratio of IC50 for recombinant human MAO-B expressed in insect cells to IC50 for recombinant human MAO-A expressed in insect cells
[1] = target: T1, Amine oxidase [flavin-containing] A (Homo sapiens, UniProt P21397); assay: Inhibition of recombinant human MAO-A expressed in insect cells assessed as inhibition of oxidation of kynuramine to 4-hydroxyquinoline after 20 mins by fluorescence spectrophotometry
T1 sequence (P21397 whole entry): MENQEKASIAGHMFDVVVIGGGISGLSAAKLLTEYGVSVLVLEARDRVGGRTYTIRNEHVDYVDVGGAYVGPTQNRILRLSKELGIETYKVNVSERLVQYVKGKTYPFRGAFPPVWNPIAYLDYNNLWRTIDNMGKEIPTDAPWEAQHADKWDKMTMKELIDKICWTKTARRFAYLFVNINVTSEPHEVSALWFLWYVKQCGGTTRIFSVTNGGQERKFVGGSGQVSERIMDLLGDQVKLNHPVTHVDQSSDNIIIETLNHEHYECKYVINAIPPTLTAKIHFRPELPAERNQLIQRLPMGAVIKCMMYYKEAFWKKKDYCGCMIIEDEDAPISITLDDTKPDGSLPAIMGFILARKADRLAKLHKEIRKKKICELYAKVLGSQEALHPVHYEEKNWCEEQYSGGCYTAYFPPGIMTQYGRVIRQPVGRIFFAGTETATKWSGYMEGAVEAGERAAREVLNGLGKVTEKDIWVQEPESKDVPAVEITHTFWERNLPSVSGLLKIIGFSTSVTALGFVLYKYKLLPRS
Summary of the method: (§1)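 Enzyme source was insect-cell microsomes carrying recombinant hMAO-A or hMAO-B. Kynuramine substrate was oxidized to 4-hydroxyquinoline in 100 mM potassium phosphate, pH 7.4, made isotonic with 20.2 mM KCl, with 4% DMSO and varied inhibitor concentrations. Product was read by fluorescence (ex 310/em 400 nm) against a linear calibration curve. Controls excluded inhibitor fluorescence or quenching. IC50 came from a one-site competition fit of initial rate versus log[inhibitor]; mean ± SD of triplicates.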

[2] = target: T2, Amine oxidase [flavin-containing] B (Homo sapiens, UniProt P27338); assay: Inhibition of recombinant human MAO-B expressed in insect cells assessed as inhibition of oxidation of kynuramine to 4-hydroxyquinoline after 20 mins by fluorescence spectrophotometry; summary of the method: as §1
T2 sequence (P27338 whole entry): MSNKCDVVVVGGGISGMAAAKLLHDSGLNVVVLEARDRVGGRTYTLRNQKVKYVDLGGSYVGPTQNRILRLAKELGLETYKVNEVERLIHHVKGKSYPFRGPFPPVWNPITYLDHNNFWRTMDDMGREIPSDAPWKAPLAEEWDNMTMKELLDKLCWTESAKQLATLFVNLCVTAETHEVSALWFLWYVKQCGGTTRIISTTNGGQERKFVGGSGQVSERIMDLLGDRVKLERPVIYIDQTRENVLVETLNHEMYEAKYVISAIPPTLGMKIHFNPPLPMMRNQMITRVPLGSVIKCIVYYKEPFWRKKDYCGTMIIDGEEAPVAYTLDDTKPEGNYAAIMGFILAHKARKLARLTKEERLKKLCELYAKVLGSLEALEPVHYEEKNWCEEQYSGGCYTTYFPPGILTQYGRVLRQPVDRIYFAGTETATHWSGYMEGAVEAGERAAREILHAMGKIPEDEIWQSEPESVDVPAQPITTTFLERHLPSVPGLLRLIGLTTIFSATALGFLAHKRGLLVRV

Row | SMILES | Ratio IC50 (Homo sapiens) | IC50 ([1]; read-out: IC50) | IC50 ([2]; read-out: IC50) | IC50 [1] | IC50 [2]
1 | CC1=C(/C=N/NC(=S)Nc2ccccc2)C(C)(C)CC=C1 | 11 | 19.5 µM | 224 µM |  | 
2 | CC(/C=C/C=C(\C)C(=O)O[C@@H]1O[C@H](CO[C@@H]2O[C@H](CO)[C@@H](O)[C@H](O)[C@H]2O)[C@@H](O)[C@H](O)[C@H]1O)=C\C=C\C=C(C)\C=C\C=C(/C)C(=O)O[C@@H]1O[C@H](CO[C@@H]2O[C@H](CO)[C@@H](O)[C@H](O)[C@H]2O)[C@@H](O)[C@H](O)[C@H]1O [CROCIN] |  | 170 µM | 128 µM |  | 
3 | CC1=C(/C=N/Nc2nc(-c3cccc([N+](=O)[O-])c3)cs2)C(C)(C)CC=C1 |  | 9.93 µM | 0.1 µM |  | 
4 | CC1=C(/C=N/NC(N)=S)C(C)(C)CC=C1 |  | 56.8 µM | 74.5 µM |  | 
5 | CC1=C(/C=N/NC(N)=O)C(C)(C)CC=C1 |  | 164 µM | 111 µM |  | 
6 | CC1=C(/C=N/N=C2/NC(=O)CS2)C(C)(C)CC=C1 |  | 132 µM | 168 µM |  | 
7 | CC1=C(C=O)C(C)(C)CC=C1 |  |  |  | Not Active | Not Active
8 | CC1=C(/C=N/N=C2\SCC(=O)N2Cc2ccccc2)C(C)(C)CC=C1 |  | 86.6 µM | 215 µM |  | 
9 | CC1=C(/C=N/N(C)C(N)=S)C(C)(C)CC=C1 |  | 93.2 µM | 117 µM |  | 
